Read-outs that look alike come from different tables or passages of the source.
Experiments:
[1] = system: MDA-MB-231 triple-negative breast cancer carcinoma; test: Anti-proliferative NBB assay; format: cell-based, human; settings: read-out: IC50 MDA-MB-231; 72 h
[2] = system: HCT116 colorectal carcinoma; test: Anti-proliferative NBB assay; format: cell-based, human; settings: read-out: IC50 HCT116; 72 h
[3] = system: NCI-H460 cells; test: Lysosomal integrity; format: cell-based, human; settings: 10 µM, 24 h
Summary of the method: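 NCI-H460 cells were exposed to test compound (10 μM) for 24 h and then stained. Stains were acridine orange (10 μM), LysoTracker Deep Red with MitoTracker Green (50 nM), and pepstatin A–BODIPY FL conjugate (1 μM) co-stained with LysoTracker Deep Red. Imaging was by confocal microscopy, checking vesicular staining loss and cytosolic probe leakage against vehicle.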

[4] = system: LC3 (LC3-II); test: Immunoblotting of autophagy marker LC3; format: cell-based, human; settings: Western blotting; 1a 0-30 µM 6 h or 10 µM 6-24 h; cisplatin 0-20 µM 6 h
[5] = system: NCI-H460 non-small cell lung carcinoma; test: Anti-proliferative NBB assay; format: cell-based, human; settings: read-out: IC50 NCI-H460; 72 h
[6] = system: NCI-H460 cells; test: Mitochondrial depolarization assay; format: cell-based, human; settings: 10 µM, 24 h, relative to vehicle
[7] = system: NCI-H460 cells; test: Cell cycle analysis by flow cytometry; format: cell-based, human; settings: 10 µM
[8] = system: CCD-19Lu normal lung fibroblast; test: Anti-proliferative NBB assay; format: cell-based, human; settings: read-out: IC50 CCD-19Lu; 72 h
[9] = system: NCI-H460 cells; test: Annexin V-FITC/PI double staining, flow cytometry; format: cell-based, human; settings: 20 µM, 72 h
[10] = system: NCI-H460 cells; test: γ-H2AX immunofluorescence staining; format: cell-based, human; settings: 10 µM, 24 h post-treatment
[11] = system: A2780 ovarian carcinoma; test: Anti-proliferative NBB assay; format: cell-based, human; settings: read-out: IC50 A2780; 72 h
[12] = system: PLC primary liver carcinoma; test: Anti-proliferative NBB assay; format: cell-based, human; settings: read-out: IC50 PLC; 72 h
[13] = system: NCI-H460 cancer cells and CCD-19Lu normal fibroblast cells; test: Comparative cellular uptake, cancer versus normal cells, ICP-MS; format: cell-based, human
[14] = system: calf thymus DNA (ctDNA); test: UV-vis absorption titration with DNA; format: binding; settings: complex 30 µM, Tris-HCl pH 7.4
[15] = Aqueous solubility; format: physicochemical
[16] = system: NCI-H460 cells; test: Cellular uptake of platinum by ICP-MS; format: cell-based, human; settings: for decrease in Pt levels in cells: 2 h treatment
[17] = system: DNA duplex bearing cytosine–cytosine (CC) mismatched base pairs; test: DNA binding affinity by ITC
[18] = system: NCI-H460 cells stably expressing mRFP-GFP-LC3; test: Live cell imaging of mRFP-GFP-tagged LC3; format: cell-based, human; settings: 10 µM, 24 h
[19] = system: different cancer cell lines; test: Anti-proliferative NBB assay, summary over several cancer cell lines; format: cell-based, human; settings: for IC50: read-out: IC50 toward different cell lines, NCI-H460 lung, PLC liver and HCT116 colorectal carcinomas
[20] = system: ctDNA; test: DNA binding affinity by isothermal titration calorimetry; design: species or system calf
[21] = system: telomeric G-quadruplex (HTelo) DNA; test: UV-vis absorption titration with DNA; format: binding; settings: at λmax of 345 nm
[22] = target: guanine–cytosine (GC)-rich DNA; test: DNA binding affinity by ITC; settings: read-out: KD (GC-rich DNA), one-site binding model, pH 7.4
[23] = system: β-glucosidase (from almonds); test: Enzymatic cleavage of the glycosidic linkage, UPLC/MS; format: in vitro ADME
Summary of the method: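 Test compound incubated with almond β-glucosidase (0.5 U mL⁻¹) in PBS pH 5.8 at 37 °C for up to 24 h. Enzyme-free controls were run in PBS pH 5.8 and pH 7.4. Release of the deglycosylated aglycone was followed over time by UPLC/MS peak tracking (retention time and m/z).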

[24] = system: NCI-H460 lung cancer xenografts; test: In vivo anti-tumor study; design: species or system nude mouse; settings: 1a 25 mg kg^−1 i.v., 14 days
Summary of the method: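 Nude mice bearing NCI-H460 xenografts were randomised into groups (n = 6). Groups received test compound (25 mg kg⁻¹) or PBS vehicle i.v. for 14 days; cisplatin (1.5 mg kg⁻¹ i.v.) on a similar regimen served as positive control. Tumour volume was tracked. Dissected tumours were weighed and examined by H&E and Ki-67 immunohistochemistry. Data are given as mean ± standard error.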

[25] = Lipophilicity measurement; format: physicochemical; settings: n-octanol / 0.9 % aqueous NaCl, 298 K
[26] = Particle size by nanoparticle tracking analysis; format: physicochemical
[27] = In vivo systemic toxicity; design: species or system nude mouse
Summary of the method: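 Tumour-bearing nude mice (n = 6) received test compound (25 mg kg⁻¹ i.v.) or PBS vehicle for 14 days. Body weight was tracked throughout. At day 14, major organs were harvested for H&E histology, and blood was analysed for ALT and creatinine.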

[28] = system: NCI-H460 cells; test: Subcellular distribution of platinum content by ICP-MS; format: cell-based, human; settings: 24 h treatment
[29] = system: NCI-H460 cells; test: Intracellular oxidant level; format: cell-based, human; settings: 10 µM, 24 h

N.N.[Cl][Pt][Cl] [Cisplatin, reference compound]
IC50 [1]: 19.7 ± 1.6 µM
IC50 [2]: 5.1 ± 0.4 µM
lysosomal integrity [3]: negligible damage to the cellular lysosomes
level of LC3-II [4]: dose-dependent increase
IC50 [5]: 6.9 ± 0.5 µM
decrease in red fluorescence of JC-1 (mitochondrial depolarization) [6]: 8.3%
increase in G2/M populations ([7]; 24 h, versus vehicle): 53.7%
IC50 [8]: 30.8 ± 4.9 µM
late apoptosis (annexin V-positive and PI-positive) [9]: 87.2%
γ-H2AX foci in nuclei [10]: even more markedly increased
IC50 [11]: 8.9 ± 0.7 µM
IC50 [12]: 9.1 ± 1.2 µM

[Pt(tpy)(C?CArOGlu)](CF3SO3) [Complex 1a]
fold higher Pt accumulation in NCI-H460 than in CCD-19Lu cells [13]: 1.9 fold
bathochromic (red) shift of lowest-energy absorption band upon addition of ctDNA [14]: 42 nm
hypochromism upon addition of ctDNA ([14]; lowest-energy absorption band): 16.8%
IC50 [1]: 23.8 ± 5.8 µM
solubility (water) [15]: 8600 µg/mL
IC50 [2]: 7.5 ± 0.6 µM
lysosomal integrity [3]: disruption of lysosomes
fold higher intracellular Pt level than 1b ([16]; 10 µM, after 24 h): ca. 3.2 fold
fold higher intracellular Pt level than 1c ([16]; 10 µM, after 24 h): ~8 fold
fold higher intracellular Pt level than 1d ([16]; 10 µM, after 24 h): ~1.6 fold
decrease in Pt levels in cells ([16]; hypertonic sucrose (450 mM)): 27.4%
decrease in Pt levels in cells ([16]; incubation at 4 °C): 77.1%
reduction in the cellular Pt level (upper figure) ([16]; low temperature (4 °C) or inhibition of endocytosis): up to 80%
decrease in Pt levels in cells ([16]; nocodazole (50 µM)): 41.9%
fold higher binding affinity than 2 (CC mismatched DNA) ([17]; 1a versus 2): 4.3 fold
Kd ([17]; read-out: KD (CC mismatched DNA), ITC, one-site binding model, pH 7.4): 19.6 µM
level of LC3-II [4]: increased levels
Pearson's colocalization coefficient of green and red LC3 puncta [18]: 0.64
fold higher anti-proliferative activity than 1b ([19]; most of the cancer cell lines, 72 h): 1.4- to 2.4 fold
IC50 ([19]; 24 h post-treatment): > 100 µM
IC50 ([19]; after 48 h): 54.6 to 74.5 µM
fold lower KD than 2 (ctDNA) ([20]; 1a versus 2): 27.5 fold
Kd ([20]; read-out: KD (ctDNA), ITC, one-site binding model, pH 7.4): 0.48 µM
IC50 [5]: 7.1 ± 0.3 µM
hypochromism upon addition of HTelo DNA [21]: 19.6%
decrease in red fluorescence of JC-1 (mitochondrial depolarization) [6]: ca. 21%
Kd [22]: 74.1 µM
conversion of 1a into 1d ([23]; buffer control without β-glu, PBS pH 5.8, 24 h): ca. 2%
conversion of 1a into 1d ([23]; β-glu 0.5 U mL^−1, PBS pH 5.8, 37 °C, 24 h): more than 70%
increase in G0/G1 populations ([7]; 24 h, versus vehicle): 9.3%
change in cell populations on prolonging treatment to 48 h ([7]; 48 h compared with 24 h): no significant increase in cell populations
IC50 [8]: > 100 µM
immunohistochemical staining for Ki-67 in tumor specimens [24]: significant reduction
lipophilicity (log P) [25]: −0.88
average hydrodynamic diameter ([26]; RPMI 1640 cell culture medium containing 10% fetal bovine serum): 87.3 ± 4.6 nm
average hydrodynamic diameter ([26]; aqueous solution containing 1% DMSO, 100 µM): 139.6 ± 2.5 nm
necrotic cell death (annexin V-negative and PI-positive) [9]: 91%
γ-H2AX foci in nuclei [10]: some significant fluorescent γ-H2AX foci
histopathology of major organs (heart, liver, spleen, lungs and kidneys) ([27]; 25 mg kg^−1 i.v., after 14 days, H&E): No obvious histopathological lesion
plasma level of alanine aminotransferase (ALT) ([27]; 25 mg kg^−1 i.v., day 14): comparable to those in the vehicle control
plasma level of creatinine (CREA) ([27]; 25 mg kg^−1 i.v., day 14): comparable to those in the vehicle control
death or weight loss of mice ([27]; throughout the 14-day treatment period): None of the mice died or displayed any sign of weight loss
IC50 [11]: 8.7 ± 0.2 µM
Pt content in cytosolic fraction [28]: 55%
Pt content in mitochondrial fraction [28]: 37%
Pt content in nuclear fraction [28]: 9%
IC50 [12]: 17.2 ± 1.2 µM
increment in DCF fluorescence intensity versus vehicle control [29]: ~1.2 fold

Source: publication PMC8635173 (Chemical Science, 2021)
